The source of these data is ChEMBL document CHEMBL5335768, “Expanding the knowledge around antitubercular 5-(2-aminothiazol-4-yl)isoxazole-3-carboxamides: Hit-to-lead optimization and release of a novel antitubercular chemotype via scaffold derivatization” (Eur J Med Chem, 2023).

Structures are written as SMILES. Converted amounts (≈) assume the structure as drawn. The source made the active and inactive calls. The rule behind the calls is not given here.

A word on the MIC90: it is an inhibitory concentration at the 90% level, which refers to growth in some studies and to a panel of isolates in others. The term IC50 denotes the point on the concentration scale where inhibition reaches its midpoint. By inhibition is commonly meant the share of the control response that was lost under treatment.

The test system of series [1] is Mycobacterium avium. The series can be described thus: Antitubercular activity against Mycobacterium avium 11 assessed as inhibition of bacterial growth upto 100 uM measured after 4 days by broth microdilution method. The class given is functional, organism-based. To be noted: time 4.0 day. In short, it runs like this:
(§1)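 Twofold serial dilutions inoculated at OD600 0.05; incubated at 37 °C, shaking at 110 rpm, for 3 days (M. abscessus Bamboo) or 4 days (M. avium 11). […] Clarithromycin positive control; data representative of two independent replicates.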

The test system of series [2] is Mycobacterium tuberculosis. The series can be described thus: Antitubercular activity against Mycobacterium tuberculosis H37Rv assessed as inhibition of bacterial growth incubated for 7 days by REMA method. The class given is functional.
In series [3] the test system is Mycobacteroides abscessus. The series can be described thus: Antitubercular activity against Mycobacterium abscessus Bamboo assessed as inhibition of bacterial growth upto 100 uM measured after 3 days by broth microdilution method. The class given is functional, organism-based. To be noted: time 3.0 day. In short, it runs like this: as §1
A general note: In broth dilution the organism is exposed to a series of concentrations in liquid medium.

A short description of series [4]: Cytotoxicity against human THP-1 cells assessed as reduction in cell viability measured after 72 hrs by MTT assay. The class given is toxicity, cell-based. Summed up:
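THP-1 monocytes were differentiated to macrophages with PMA 100 ng/mL for 72 h. They were then exposed to compounds at 1, 10, 50 and 100 μM for 72 h, each tested twice. MTT at 1 mg/mL in RPMI with 5% FBS was added for 2 h at 37 °C; formazan was dissolved in DMSO and read at 570 nm. Viability is given as % of control; IC50 from non-linear regression.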
(Tetrazolium dyes change colour on reduction, which living cells bring about.)

Series [5] in a line: Half life in human liver microsomes at 1 uM preincubated with NADP+ for 5 mins prior to compound addition by HPLC-MRM-MS analysis. The class given is ADME, Microsome. In short, it runs like this:
(§2)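 Pooled HLM at 1 mg/mL protein in 100 mM PBS pH 7.4 with an NADPH-regenerating mix: G6P 10 mM, NADP+ 2 mM, MgCl2 5 mM, G6PDH 1.5 U/mL (stock concentrations). Pre-incubated 5 min at 37 °C, then compound added to 1 μM final (1% DMSO).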
A general note: Liver microsomes are a subcellular fraction often used to study metabolism.

The subject of series [6] is Mycobacteroides abscessus. The series can be described thus: Antitubercular activity against Mycobacterium abscessus Bamboo assessed as inhibition of bacterial growth at 100 uM measured after 3 days by broth microdilution method. The class given is functional. The following applies: 72 h, time 3 day. Summed up: as §1
The subject of series [7] is Mycobacterium avium. The series can be described thus: Antitubercular activity against Mycobacterium avium 11 assessed as inhibition of bacterial growth at 100 uM measured after 4 days by broth microdilution method. The class given is functional. The following applies: Mycobacterium avium, 11, 96 h, time 4 day.
Series [8] deals with Mycobacterium marinum. The series can be described thus: Antitubercular activity against Mycobacterium marinum ATCC BAA-535 assessed as inhibition of bacterial growth measured after 3 weeks by broth microdilution method. The following applies: ATCC BAA-535, 504 h. The class given is functional.
Series [9] is described as follows: Metabolic stability of the compound in human liver microsomes assessed as parent residual fraction at 1 uM preincubated with NADP+ for 5 mins prior to compound addition by HPCLC-MRM-MS analysis. To be noted: read-out: Stability. The class given is ADME, Microsome. In short, it runs like this:
as §2

Series [10] deals with Mycobacterium marinum. To be noted: ATCC BAA-535, time 3.0 weeks.
The mark [11] stands for this setting: Mycobacterium tuberculosis, H37Rv, 168 h, time 7 day, read-out: MIC90.

Take `Cc1ccc(Nc2nc(-c3cc(C(=O)Nc4ccccc4)no3)co2)cc1`: the outcome (in the series with Mycobacterium avium [1]; in [3]) was inactive. Further, the MIC90 in [2] (setting [11]) turned out to be 1 µg/mL (≈ 2.77 µM). Besides, in series [4], the IC50 at 72 h was greater than 100 µg/mL.

`Cc1ccc(Nc2nc(-c3cc(C(=O)Nc4ccccn4)no3)cs2)cc1O`: the outcome (in the series with Mycobacterium avium [1]; in [3]) was inactive. Also, in series [2] (setting [11]), the MIC90 amounted to 5 µg/mL (≈ 12.7 µM). The concentration for half-maximal inhibition (IC50) at 72 h in [4] is greater than 100 µg/mL.

As to `O=C(Nc1ccccn1)c1cc(-c2csc(Nc3ccccc3)n2)on1`, the t1/2 in [5] worked out at 66 min. For the same molecule, the MIC90 in series [2] (setting [11]) was greater than 20 µg/mL. Further, the inhibition at 100 µM (in [6]; in the series with Mycobacterium avium [7]) was 50% in each case.

As for `Cc1cc(C)cc(Nc2nc(-c3cc(C(=O)Nc4ccccc4)no3)cs2)c1`, the result (in the series on Mycobacterium avium [1]; in series [3]) was inactive. Besides, the MIC90 in series [2] (setting [11]) turned out to be 1 µg/mL (≈ 2.56 µM). The IC50 at 72 h in [4] is 70.9 µg/mL (≈ 182 µM).

On to `Cc1ccc(Nc2nc(-c3cc(C(=O)Nc4ccccc4C)no3)cs2)cc1`, for which the result (in the series on Mycobacterium avium [1]; in series [3]) was inactive. The MIC90 in series [2] (setting [11]) was 1 µg/mL (≈ 2.56 µM). For the same molecule, the IC50 at 72 h in series [4] came out at 63.7 µg/mL (≈ 163 µM).

Consider `O=C(Nc1ccccc1)c1cc(-c2csc(Nc3ccc(Cl)cc3)n2)on1`, for which the t1/2 in [5] is 59 min. For the same molecule, the MIC90 in [2] (setting [11]) amounted to 1.25 µg/mL (≈ 3.15 µM); in the series with Mycobacterium marinum [8], 2 µg/mL (≈ 5.04 µM). For the same molecule, in series [4], the IC50 at 72 h is greater than 100 µg/mL.

For the molecule `Cc1ccc(Nc2nc(-c3cc(C(=O)Nc4ccc(O)cc4)no3)cs2)cc1O`, in series [5], the t1/2 was determined as 19 min. Besides, in series [2] (setting [11]), the MIC90 is 5 µg/mL (≈ 12.2 µM).

Take `Nc1nc(-c2cc(C(=O)Nc3ccccn3)no2)cs1`: in series [9], the remaining at 1 µM is 96%. In series [2] (setting [11]), the MIC90 is greater than 20 µg/mL.

On to `Cc1ccc(Nc2nc(-c3cc(C(=O)Nc4cccc(C)c4)no3)cs2)cc1`, for which the result (with Mycobacterium avium [1]; in [3]) was inactive. In series [2] (setting [11]), the MIC90 was 0.5 µg/mL (≈ 1.28 µM). Moreover, the IC50 at 72 h in series [4] is 10.7 µg/mL (≈ 27.4 µM).

Turning to `Cc1ccc(Nc2nc(-c3cc(C(=O)Nc4ccc(F)cc4)no3)cs2)cc1`, the outcome (with Mycobacterium avium [1]; in [3]) was inactive. For the same molecule, the MIC90 in [2] (setting [11]) turned out to be 1 µg/mL (≈ 2.54 µM). In series [4], the IC50 at 72 h came out at 46.8 µg/mL (≈ 119 µM).

For `O=C(Nc1ccccn1)c1cc(-c2csc(Nc3ccc(C(F)(F)F)cc3)n2)on1`, the remaining at 1 µM in series [9] came out at 85%. In series [2] (setting [11]), the MIC90 was greater than 20 µg/mL.

As to `O=C(Nc1ccccc1)c1cc(C(=O)Nc2nc3ccccc3s2)on1`, the MIC90 entry (in the series with Mycobacterium marinum [10]; in series [2] (time 7.0 day)) was “inactive” throughout.

As to `O=C(Nc1ccccn1)c1cc(C(=O)Nc2nc3ccccc3s2)on1`, the MIC90 entry (with Mycobacterium marinum [10]; in series [2] (time 7.0 day)) was “inactive” throughout.

As to `Cc1ccc(Nc2nc(-c3cc(C(=O)Nc4ccc(O)cc4)no3)cs2)cc1`, the result (with Mycobacterium avium [1]; in series [3]) was inactive. The values for the MIC90 (in series [2] (setting [11]); with Mycobacterium marinum [8]) were 0.5 µg/mL (≈ 1.27 µM) and 1 µg/mL (≈ 2.55 µM), respectively. Also, in [4], the IC50 at 72 h amounted to 79.1 µg/mL (≈ 202 µM).

Consider `Cc1ccc(Nc2nc(-c3cc(C(=O)Nc4ccncc4)no3)cs2)cc1`, for which the result (with Mycobacterium avium [1]; in [3]) was inactive. Moreover, in series [2] (setting [11]), the MIC90 amounted to 1 µg/mL (≈ 2.65 µM). The IC50 at 72 h in series [4] turned out to be 29.9 µg/mL (≈ 79.2 µM).

On to `Cc1ccc(Nc2nc(-c3cc(C(=O)Nc4ccsc4)no3)cs2)cc1`, for which the MIC90 (in [2] (setting [11]); in the series with Mycobacterium marinum [8]) was 1 µg/mL (≈ 2.61 µM) each time. Further, the IC50 at 72 h in series [4] was greater than 100 µg/mL.

For `Cc1ccc2nc(NC(=O)c3cc(C(=O)Nc4ccccn4)no3)sc2c1`, the MIC90 result (in the series with Mycobacterium marinum [10]; in series [2] (time 7.0 day)) was “inactive” throughout.

For the molecule `O=C(Nc1ccccc1)c1cc(-c2csc(Nc3cccc(O)c3)n2)on1`, the t1/2 in series [5] stood at 34 min. In addition, in series [2] (setting [11]), the MIC90 turned out to be 5 µg/mL (≈ 13.2 µM).

For `O=C(Nc1ccccn1)c1cc(-c2csc(Nc3cc(Cl)c(Cl)c(Cl)c3)n2)on1`, in [9], the remaining at 1 µM stood at 102%. In addition, in series [2] (setting [11]), the MIC90 is greater than 20 µg/mL.

Consider `O=C(Nc1ccccc1)c1cc(-c2csc(Nc3cc(Cl)c(Cl)c(Cl)c3)n2)on1`, for which the remaining at 1 µM in [9] was 101%. Besides, the MIC90 in series [2] (setting [11]) is greater than 20 µg/mL.

Regarding `Nc1nc(-c2cc(C(=O)Nc3ccccc3)no2)cs1`, the remaining at 1 µM in series [9] was 97%. Besides, in series [2] (setting [11]), the MIC90 is greater than 20 µg/mL.

In [5], `O=C(Nc1ccccc1)c1cc(-c2csc(Nc3ccccc3)n2)on1` displayed a t1/2 of 43 min. Also, the MIC90 in series [2] (setting [11]) was determined as 1.25 µg/mL (≈ 3.45 µM). The inhibition at 100 µM (in [6]; in the series on Mycobacterium avium [7]) was 50% in each case. Besides, the IC50 at 72 h in series [4] was determined as 11.9 µg/mL (≈ 32.8 µM).

`Cc1ccc(Nc2nc(-c3cc(C(=O)Nc4cccc(C)n4)no3)cs2)cc1`: the MIC90 in the series on Mycobacterium marinum [8] came out at 1 µg/mL (≈ 2.55 µM). Besides, the IC50 at 72 h in [4] worked out at 66.8 µg/mL (≈ 171 µM).

Regarding `Cc1cccc(NC(=O)c2cc(C(=O)Nc3nc4ccccc4s3)on2)c1`, the MIC90 result (in the series with Mycobacterium marinum [10]; in [2] (time 7.0 day)) was “inactive” in each case.

Turning to `Cc1ccc2nc(NC(=O)c3cc(C(=O)Nc4ccccc4)no3)sc2c1`, the MIC90 entry (in the series on Mycobacterium marinum [10]; in series [2] (time 7.0 day)) was “inactive” each time.

As for `Cc1ccc(Nc2nc(-c3cc(C(=O)Nc4cccc(F)c4)no3)cs2)cc1`, the outcome (in the series with Mycobacterium avium [1]; in [3]) was inactive. The MIC90 in [2] (setting [11]) is 2.5 µg/mL (≈ 6.34 µM).

Regarding `O=C(Nc1cccc(F)c1)c1cc(C(=O)Nc2nc3ccccc3s2)on1`, the MIC90 entry (in the series with Mycobacterium marinum [10]; in series [2] (time 7.0 day)) was “inactive” in each case.

On to `Cc1ccc(Nc2nc(-c3cc(C(=O)Nc4cccc(O)c4)no3)cs2)cc1`, for which the result (with Mycobacterium avium [1]; in series [3]) was inactive. Further, the MIC90 in series [2] (setting [11]) came out at 0.5 µg/mL (≈ 1.27 µM). Also, the IC50 at 72 h in series [4] is 48.7 µg/mL (≈ 124 µM).

Take `COc1ccc2sc(NC(=O)c3cc(C(=O)Nc4cccc(C)c4)no3)nc2c1`: the MIC90 result (in the series with Mycobacterium marinum [10]; in [2] (time 7.0 day)) was “inactive” in each case.

With `O=C(Nc1ccc(O)cc1)c1cc(C(=O)Nc2nc3ccccc3s2)on1`, the MIC90 result (with Mycobacterium marinum [10]; in series [2] (time 7.0 day)) was “inactive” each time.

Take `O=C(Nc1ccccc1)c1cc(-c2csc(Nc3ccc(C(F)(F)F)cc3)n2)on1`: the remaining at 1 µM in series [9] was 71%. In addition, in [2] (setting [11]), the MIC90 is greater than 20 µg/mL.

Turning to `Cc1ccc(Nc2nc(-c3cc(C(=O)Nc4cc(C)ccn4)no3)cs2)cc1`, the MIC90 in series [2] (setting [11]) was determined as 1 µg/mL (≈ 2.55 µM). Besides, the inhibition at 100 µM (in series [6]; in the series with Mycobacterium avium [7]) was 50% throughout. Moreover, the IC50 at 72 h in series [4] is 86.3 µg/mL (≈ 220 µM).
